According to ChEMBL document CHEMBL2016495, “Design and synthesis of potent, isoxazole-containing renin inhibitors” (Bioorg Med Chem Lett, 2012):

Tests used:
Cytochrome P450 3A4 = Cytochrome P450 3A4 (Homo sapiens, UniProt P08684); assay: Reversible inhibition of CYP3A4-mediated conversion of testosterone to 6-beta-hydroxy-testosterone after 30 mins; assay type: ADME
[1] = target: Voltage-gated inwardly rectifying potassium channel KCNH2 (Homo sapiens, UniProt Q12809); assay: Binding affinity to human Erg
CYP3A4 = CYP3A4 (Homo sapiens, UniProt P08684); assay: Inhibition of CYP3A4 assessed as time dependent inhibition of conversion of testosterone to 6-beta-hydroxy-testosterone at 10 uM; assay type: ADME; settings: probe testosterone
Renin [2] = target: T1, Renin (Homo sapiens, UniProt P00797); assay: Inhibition of human recombinant renin using QXL520-Lys-His-Pro-Phe-His-Leu-Val-Ile-His-Lys-(5-FAM) as substrate pretreated for 10 mins measured after 1 hr by fluorescence analysis in presence of human plasma
T1 sequence (P00797 whole entry): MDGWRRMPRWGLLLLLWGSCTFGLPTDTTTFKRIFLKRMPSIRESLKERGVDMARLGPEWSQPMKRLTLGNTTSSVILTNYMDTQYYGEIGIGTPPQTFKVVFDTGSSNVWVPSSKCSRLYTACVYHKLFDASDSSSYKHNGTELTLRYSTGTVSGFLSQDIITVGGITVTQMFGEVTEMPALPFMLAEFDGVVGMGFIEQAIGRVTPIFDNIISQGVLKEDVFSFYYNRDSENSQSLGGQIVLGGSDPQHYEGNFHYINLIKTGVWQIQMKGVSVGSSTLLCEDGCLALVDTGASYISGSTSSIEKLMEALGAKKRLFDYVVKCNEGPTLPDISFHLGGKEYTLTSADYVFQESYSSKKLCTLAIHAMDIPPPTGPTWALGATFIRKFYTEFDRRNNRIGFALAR

Renin [3] = target: T1, Renin; assay: Inhibition of human recombinant renin using DNP-Lys-His-Pro-Phe-His-Leu-Val-Ile-His-D,L-Amp as substrate after 3 hrs by fluorescence analysis
Outline: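 Recombinant human renin at 100 pM, with or without inhibitor, and 6 µM Q-FRET substrate in 50 mM MOPS, 100 mM NaCl, pH 7.4, 0.002% Tween. Incubated at 37 °C for 3 h. Fluorescence (ex 328 / em 388 nm) was read at 0 and 3 h.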

[4] = Oral bioavailability in Sprague-Dawley rat at 3 mg/kg; assay type: ADME, organism-based; settings: in vivo
Outline: (§1)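 Rats dosed orally at 3 mpk as a solution in 0.5% methyl cellulose.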

Rattus norvegicus [5] = assay: Antihypertensive activity in double transgenic rat assessed as decrease in blood pressure at 3 mg/kg, po; assay type: functional
[6] = AUC in Sprague-Dawley rat at 3 mg/kg, po; assay type: ADME, organism-based; set-up: dose 3 mg/kg, route oral; settings: plasma; outline: as §1
[7] = Volume of distribution at steady state in Sprague-Dawley rat at 3 mg/kg, po and 0.5 mg/kg, iv; assay type: ADME, organism-based; settings: in vivo, read-out: Vdss
[8] = Clearance in Sprague-Dawley rat at 3 mg/kg, po and 0.5 mg/kg, iv; assay type: ADME, organism-based; settings: in vivo
[9] = Half life in Sprague-Dawley rat at 3 mg/kg, po and 0.5 mg/kg, iv; assay type: ADME, organism-based; settings: in vivo; outline: as §1
Rattus norvegicus [10] = assay: Antihypertensive activity in double transgenic rat assessed as duration of decrease in blood pressure at 3 mg/kg, po; assay type: functional

Cytochrome P450 3A4, sequence (P08684 whole entry): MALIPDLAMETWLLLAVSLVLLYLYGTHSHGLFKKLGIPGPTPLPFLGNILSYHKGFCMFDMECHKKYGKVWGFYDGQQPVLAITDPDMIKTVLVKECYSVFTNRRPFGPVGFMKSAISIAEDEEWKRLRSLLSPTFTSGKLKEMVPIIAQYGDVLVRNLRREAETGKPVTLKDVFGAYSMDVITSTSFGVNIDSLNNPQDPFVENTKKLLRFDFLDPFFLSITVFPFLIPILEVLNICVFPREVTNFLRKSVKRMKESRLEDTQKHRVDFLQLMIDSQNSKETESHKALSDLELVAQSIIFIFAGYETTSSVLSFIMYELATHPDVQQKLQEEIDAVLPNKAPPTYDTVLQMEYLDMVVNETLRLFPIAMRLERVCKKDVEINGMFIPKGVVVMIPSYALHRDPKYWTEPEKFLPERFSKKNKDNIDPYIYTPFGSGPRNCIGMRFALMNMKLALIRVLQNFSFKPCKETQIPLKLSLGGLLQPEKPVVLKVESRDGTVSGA
CYP3A4, sequence (P08684 whole entry): as above
Voltage-gated inwardly rectifying potassium channel KCNH2, sequence (Q12809 whole entry): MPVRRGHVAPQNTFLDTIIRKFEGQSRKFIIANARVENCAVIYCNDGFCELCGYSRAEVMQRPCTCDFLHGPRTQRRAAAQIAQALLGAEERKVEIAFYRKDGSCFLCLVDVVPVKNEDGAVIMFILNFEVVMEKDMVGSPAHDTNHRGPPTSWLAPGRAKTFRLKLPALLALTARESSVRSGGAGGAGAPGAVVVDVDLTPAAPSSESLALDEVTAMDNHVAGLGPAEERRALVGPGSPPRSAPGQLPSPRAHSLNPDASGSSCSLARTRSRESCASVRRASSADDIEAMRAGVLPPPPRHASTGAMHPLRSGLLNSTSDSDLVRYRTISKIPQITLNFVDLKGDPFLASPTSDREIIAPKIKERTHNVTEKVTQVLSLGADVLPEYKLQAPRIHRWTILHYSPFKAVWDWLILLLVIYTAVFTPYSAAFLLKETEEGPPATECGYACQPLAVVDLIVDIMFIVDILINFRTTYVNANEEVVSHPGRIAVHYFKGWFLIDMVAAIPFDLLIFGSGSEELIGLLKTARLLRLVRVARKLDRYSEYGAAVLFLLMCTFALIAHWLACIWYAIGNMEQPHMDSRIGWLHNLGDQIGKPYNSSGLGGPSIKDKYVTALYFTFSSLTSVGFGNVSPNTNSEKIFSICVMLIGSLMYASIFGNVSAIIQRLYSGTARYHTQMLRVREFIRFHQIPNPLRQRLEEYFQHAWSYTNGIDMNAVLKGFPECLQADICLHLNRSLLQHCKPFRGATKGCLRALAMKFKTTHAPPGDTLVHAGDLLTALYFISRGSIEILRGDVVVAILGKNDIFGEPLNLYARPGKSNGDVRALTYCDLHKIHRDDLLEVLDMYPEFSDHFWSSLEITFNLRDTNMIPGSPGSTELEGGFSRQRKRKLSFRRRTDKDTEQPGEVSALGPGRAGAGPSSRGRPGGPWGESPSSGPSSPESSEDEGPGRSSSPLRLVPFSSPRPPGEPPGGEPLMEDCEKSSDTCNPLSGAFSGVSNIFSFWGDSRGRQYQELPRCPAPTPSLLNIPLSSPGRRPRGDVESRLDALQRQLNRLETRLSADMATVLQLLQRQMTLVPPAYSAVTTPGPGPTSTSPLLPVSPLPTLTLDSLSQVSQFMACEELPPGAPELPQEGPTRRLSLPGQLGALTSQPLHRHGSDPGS

| Compound | IC50 (Cytochrome P450 3A4) | inhibition at 10 µM (CYP3A4) | IC50 (Renin [3]) | Ki [1] | further results |
| --- | --- | --- | --- | --- | --- |
| CC(=O)NCCc1ccccc1-c1ccc([C@H]2CNCC[C@@H]2c2ccc(F)c(F)c2)c(Cl)c1 | 20 µM |  |  |  |  |
| O[C@]1(c2ccc(F)c(F)c2)CCNC[C@@H]1c1cc(-c2ccc(F)cc2Cl)no1 | 7 µM | 36% |  |  | IC50 (Renin [2]): > 9.5 µM |
| O[C@]1(c2ccc(F)c(F)c2)CCNC[C@@H]1c1onc(-c2ccccc2Cl)c1Br | 18 µM | 76% | 1.14 nM |  |  |
| Cc1cccc(-c2noc([C@H]3CNCC[C@]3(O)c3ccc(F)c(F)c3)c2Br)c1C | 20 µM | 77% |  | 6 µM |  |
| O[C@]1(c2ccc(F)c(F)c2)CCNC[C@@H]1c1onc(-c2cccc3ccccc23)c1Br | > 50 µM | 67% | 0.06 nM | 4.2 µM |  |
| CC(=O)NCCc1ccccc1-c1noc([C@H]2CNCC[C@]2(O)c2ccc(F)c(F)c2)c1Br | 45 µM | 74% |  |  |  |
| O[C@]1(c2ccc(F)c(F)c2)CCNC[C@@H]1c1cc(-c2c(Cl)cccc2Cl)on1 | 17 µM | 60% |  | 9.8 µM | IC50 (Renin [2]): > 9.5 µM |
| CC(=O)NCCc1cc(F)ccc1-c1onc([C@H]2CNCC[C@]2(O)c2ccc(F)c(F)c2)c1Br | 45 µM | 78% |  |  | IC50 (Renin [2]): 0.0007 µM |
| CC(=O)NCCc1ccccc1-c1onc([C@H]2CNCC[C@]2(O)c2ccc(F)c(F)c2)c1Cl | > 50 µM | 74% | 0.73 nM |  |  |
| CO[C@]1(c2ccc(F)c(F)c2)CCNC[C@@H]1c1noc(-c2ccccc2CCNC(C)=O)c1Br | 28 µM | 60% | 0.17 nM |  |  |
| CC(=O)NCCc1ccccc1-c1onc([C@H]2CNCC[C@]2(C(N)=O)c2ccc(F)c(F)c2)c1Br |  |  | 0.22 nM | 30 µM | IC50 (Renin [2]): 0.0006 µM |

More lines, main results first:

| IC50 (Cytochrome P450 3A4) | inhibition at 10 µM (CYP3A4) | IC50 (Renin [3]) | Compound | Ki [1] | further results |
| --- | --- | --- | --- | --- | --- |
| 3 µM | 22% |  | O[C@]1(c2ccc(F)c(F)c2)CCNC[C@@H]1c1cc(-c2ccc(F)cc2Br)no1 | 1.7 µM |  |
| 8 µM | 59% |  | O[C@]1(c2ccc(F)c(F)c2)CCNC[C@@H]1c1cc(-c2c(Cl)cccc2Cl)no1 | 2.8 µM |  |
| 19 µM | 60% |  | O[C@]1(c2ccc(F)c(F)c2)CCNC[C@@H]1c1onc(-c2cccc(Cl)c2Cl)c1Br |  |  |
| 15 µM | 82% |  | O[C@]1(c2ccc(F)c(F)c2)CCNC[C@@H]1c1onc(-c2c(Cl)cccc2Cl)c1Br | 3.9 µM |  |
| 33 µM | 68% | 0.27 nM | CC(=O)NCCc1ccccc1-c1onc([C@H]2CNCC[C@]2(O)c2ccc(F)c(F)c2)c1Br |  | bioavailability [4]: 16%; Activity (Rattus norvegicus [5]): 44 mmHg; AUC [6]: 0.14 µM·h; Vd [7]: 36 L/kg; clearance [8]: 108 mL/min/kg; half-life [9]: 5.7 h; Time (Rattus norvegicus [10]): 18 h |
| 32 µM | 21% | 166 nM | CC(=O)NCCc1ccccc1-c1cc([C@H]2CNCC[C@]2(O)c2ccc(F)c(F)c2)no1 |  | IC50 (Renin [2]): 0.331 µM |
| 8 µM | 32% |  | CC(=O)NCCc1ccccc1-c1onc([C@H]2CNCC[C@]2(O)c2ccc(F)c(F)c2)c1C(C)=O |  |  |
| > 50 µM | 48% |  | CC(=O)NCCc1ccccc1-c1onc([C@H]2CNCC[C@]2(O)c2ccc(F)c(F)c2)c1C(C)O (stereo partly drawn) |  |  |
| 13 µM | 75% |  | CC(=O)NCCc1ccccc1-c1onc([C@H]2CNCC[C@@H]2c2ccc(F)c(F)c2)c1Br | 19.5 µM |  |
| > 50 µM | 18% |  | CC(=O)NCCc1ccccc1-c1onc([C@H]2CNCC[C@]2(OCC(O)CO)c2ccc(F)c(F)c2)c1Br (stereo partly drawn) | > 60 µM | bioavailability [4]: 0%; Vd [7]: 12 L/kg; clearance [8]: 70 mL/min/kg; half-life [9]: 1.9 h |
| 29 µM | 10% | 0.26 nM | COC[C@H](C)COCc1ccc([C@@]2(O)CCNC[C@@H]2c2noc(-c3ccccc3CCNC(C)=O)c2Br)cc1 | 31.2 µM | bioavailability [4]: 18%; Activity (Rattus norvegicus [5]): 27 mmHg; AUC [6]: 0.13 µM·h; Vd [7]: 12 L/kg; IC50 (Renin [2]): 0.00067 µM; clearance [8]: 124 mL/min/kg; half-life [9]: 1.4 h; Time (Rattus norvegicus [10]): 8 h |
